1 compound from ChEMBL document CHEMBL2029242 (J Med Chem, 2012) can be followed below.

A short description of data set [1]: Half life in human liver microsomes. It is filed as ADME, Microsome. The procedure, abridged:
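Pooled liver microsomes (0.5 mg/mL) in 0.1 M phosphate pH 7.4 with 6.5 mM MgCl2 and compound at 1 μM (0.2% DMSO). NADPH (1 mM) started the reaction at 37 °C, with minus-NADPH and testosterone controls. Aliquots taken at 0, 5, 15, 30 and 60 min were quenched in acetonitrile; duplicates.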

For data set [2], the target named is RAF proto-oncogene serine/threonine-protein kinase (Homo sapiens, UniProt P04049). The data set is described as follows: Inhibition of CRAF in human HEK293 cells after 1 hr by competition binding assay. It is filed as cell-based. The procedure, abridged: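 KINOMEscan competition binding. Binding reactions run at rt for 1 h. Kinase not bound to compound is captured on an immobilized affinity ligand and quantified by qPCR.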
Sequence of RAF proto-oncogene serine/threonine-protein kinase (P04049 whole entry): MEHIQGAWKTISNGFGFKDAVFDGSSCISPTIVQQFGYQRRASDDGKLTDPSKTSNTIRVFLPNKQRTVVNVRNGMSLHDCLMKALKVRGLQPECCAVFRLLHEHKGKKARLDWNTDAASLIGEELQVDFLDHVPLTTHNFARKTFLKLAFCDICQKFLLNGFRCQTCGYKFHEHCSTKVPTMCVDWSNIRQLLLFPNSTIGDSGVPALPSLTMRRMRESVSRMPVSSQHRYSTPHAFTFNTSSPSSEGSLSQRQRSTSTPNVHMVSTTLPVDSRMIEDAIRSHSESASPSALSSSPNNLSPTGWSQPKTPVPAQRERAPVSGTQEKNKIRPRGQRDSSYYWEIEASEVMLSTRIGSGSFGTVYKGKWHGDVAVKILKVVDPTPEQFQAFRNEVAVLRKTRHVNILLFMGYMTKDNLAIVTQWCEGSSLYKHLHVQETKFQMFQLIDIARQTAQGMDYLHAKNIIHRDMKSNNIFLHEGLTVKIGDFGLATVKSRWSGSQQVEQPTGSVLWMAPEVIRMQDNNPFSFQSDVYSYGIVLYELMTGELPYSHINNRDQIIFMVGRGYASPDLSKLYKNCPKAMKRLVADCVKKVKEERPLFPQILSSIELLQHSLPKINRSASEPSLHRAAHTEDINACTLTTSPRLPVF

For data set [3], the target named is Mitogen-activated protein kinase 3 (Homo sapiens, UniProt P27361). The data set is described as follows: Inhibition of ERK1 in human HEK293 cells after 1 hr by competition binding assay. It is filed as cell-based. The procedure, abridged: (§1)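 KINOMEscan competition binding. Binding reactions ran at rt for 1 h. Unbound kinase was captured on an immobilized affinity ligand and quantified by qPCR. Each kinase was tested individually.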
Sequence of Mitogen-activated protein kinase 3 (P27361 whole entry): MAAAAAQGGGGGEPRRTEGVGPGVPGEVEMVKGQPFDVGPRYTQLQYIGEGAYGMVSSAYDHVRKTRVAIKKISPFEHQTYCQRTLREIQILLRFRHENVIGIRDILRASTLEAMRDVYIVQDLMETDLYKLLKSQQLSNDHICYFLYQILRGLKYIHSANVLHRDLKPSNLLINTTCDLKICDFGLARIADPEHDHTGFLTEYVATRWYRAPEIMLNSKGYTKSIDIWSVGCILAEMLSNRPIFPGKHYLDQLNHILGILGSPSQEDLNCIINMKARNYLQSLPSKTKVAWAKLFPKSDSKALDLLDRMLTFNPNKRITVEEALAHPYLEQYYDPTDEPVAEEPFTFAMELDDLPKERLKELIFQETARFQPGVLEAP

The nature of data set [4]: Cmax in Sprague-Dawley rat at 10 mg/kg, po. Set-up: dose 10 mg/kg, route oral. It is filed as ADME, organism-based. To be noted: in vivo. The procedure, abridged: (§2)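 Single-dose PK. Rats: male Sprague−Dawley, jugular-catheterized, 1 mg/kg iv in 3:1 PEG400/water (n = 2) and 10 mg/kg po in Pharmatek #6 (n = 3). Female athymic nude mice: 100 mg/kg po in Pharmatek #6 (n = 3). Beagle dogs and male cynomolgus monkeys (n = 3): crossover, 1 mg/kg iv and 10 mg/kg po in 22% HPβCD, overnight fast. Plasma LC-MS/MS to 24 h; noncompartmental parameters, mean ± SD.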

Data set [5] relates to LNCaP. Description: Cytotoxicity against human LNCAP cells expressing wild type BRAF after 72 hrs by cell titer blue assay. It is filed as functional, cell-based. The procedure, abridged:
(§3)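 Cells were grown in ATCC-recommended media and kept overnight in 0.5% serum. They were then exposed to compound for 72 h, and Cell Titer Blue was added for 3 h. EC50 came from fluorometric concentration−response curves, run in duplicate and repeated at least once.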
Background: Alamar Blue is a resazurin reagent that responds to reducing activity.

Data set [6] has as its target Cytochrome P450 1A2 (Homo sapiens, UniProt P05177). The data set is described as follows: Inhibition of human CYP1A2. It is filed as ADME. The procedure, abridged:
(§4)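 Pooled human liver microsomes (0.25 mg/mL) with NADPH (1 mM) and five pooled probe substrates (testosterone, diclofenac, dextromethorphan, mephenytoin, phenacetin). Test compound ran at eight concentrations, 0.31−40 μM, 20 min at 37 °C, with pooled control inhibitors in parallel. Isoform-specific metabolites were measured by LC-MS/MS.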

Data set [7] concerns Mus musculus. Description: Toxicity in athymic nude mouse xenografted with human COLO205 cells at 10 mg/kg, po bid for 14 days measured upto 1 week post dosing. It is filed as organism-based, COLO 205. Set-up: dose 10 mg/kg, route oral. The following applies: in vivo. The procedure, abridged: (§5)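 Athymic nude mice (20–25 g) were inoculated subcutaneously in the flank with 1×10^6 Colo-205 cells. At 150–200 mm3 they were randomized (n = 10/group) to oral vehicle (22% HPβCD) or 10, 30 or 100 mg/kg BID for 14 days. Calipers were used three times weekly. Body weight and behavior were monitored, with 7–10 days of follow-up after dosing. Partial regression meant volume falling in ≥3 successive measurements, ending below baseline but still palpable.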
(A xenograft is tissue or cells of one species grown in another, often human tumour cells in immunodeficient mice.)

Data set [8] in a line: Half life in Cynomolgus monkey at 1 mg/kg, iv and 10 mg/kg, po. It is filed as ADME, organism-based, Macaca fascicularis. To be noted: in vivo. The procedure, abridged: as §2
A short description of data set [9]: Half life in beagle dog at 1 mg/kg, iv and 10 mg/kg, po. It is filed as ADME, organism-based, Canis lupus familiaris. The following applies: in vivo. The procedure, abridged:
as §2

A short description of data set [10]: Oral bioavailability in Sprague-Dawley rat at 10 mg/kg. It is filed as ADME, organism-based. The following applies: in vivo. The procedure, abridged: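 Male Sprague-Dawley rats (250–350 g, jugular-catheterized) received a single dose either iv at 1 mg/kg in 3:1 PEG400/water (n = 2) or po at 10 mg/kg in Pharmatek #6 (n = 3). Plasma was sampled at 5 min (iv only), 15 and 30 min, and 1, 2, 4, 6 and 24 h. Samples were analyzed by LC-MS/MS after acetonitrile precipitation. Parameters came from noncompartmental linear-trapezoidal analysis of individual animals.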

Data set [11] concerns Mus musculus. Description: Toxicity in athymic nude mouse xenografted with human COLO205 cells at 100 mg/kg, po bid for 14 days measured upto 1 week post dosing. Set-up: dose 100 mg/kg, route oral. To be noted: in vivo. It is filed as organism-based, COLO 205. The procedure, abridged:
as §5

The nature of data set [12]: Clearance in Cynomolgus monkey at 1 mg/kg, iv and 10 mg/kg, po. It is filed as ADME, organism-based, Macaca fascicularis. The following applies: in vivo. The procedure, abridged:
as §2

The target in data set [13] is Dual specificity mitogen-activated protein kinase kinase 2 (Homo sapiens, UniProt P36507). Description: Inhibition of MEK2 in human HEK293 cells after 1 hr by competition binding assay. It is filed as cell-based. The procedure, abridged:
as §1

Data set [14] is described as follows: Cmax in athymic nude mouse at 100 mg/kg, po. The following applies: in vivo. Set-up: dose 100 mg/kg, route oral. It is filed as ADME, organism-based. The procedure, abridged: as §2
The subject of data set [15] is Mus musculus. The data set is described as follows: Inhibition of BRAF V600E mutant-mediated MEK phosphorylation in human COLO205 cells xenografted in athymic nude mouse at 30 mg/kg, po after 2 hrs. It is filed as functional. The following applies: COLO 205, 2 h. The procedure, abridged:
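Mice bearing Colo-205 xenografts got one oral dose in 22% HPβCD; vehicle controls were run. Tumors were collected at time points over 24 h and lysed. pMEK and total MEK in the lysates were measured by immunoblotting and ELISA, and pMEK was normalized to total MEK.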

In data set [16] the test system is Liver. The data set is described as follows: Intrinsic clearance in dog liver microsomes. It is filed as ADME, Canis lupus familiaris, Microsome. The procedure, abridged: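 Pooled liver microsomes (0.5 mg/mL) were premixed with 0.1 M phosphate buffer pH 7.4, 6.5 mM MgCl2 and test compound (1 μM final, 0.2% DMSO). NADPH (1 mM) started the reaction at 37 °C, in duplicate. Minus-NADPH and testosterone controls were included. Aliquots were taken at 0, 5, 15, 30 and 60 min and quenched in acetonitrile containing internal standard.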
In general terms: Microsomes from liver hold many membrane-bound enzymes, among them those of drug oxidation.

The test system of data set [17] is HT-144. Description: Cytotoxicity against human HT144 cells expressing BRAF V600E mutant after 72 hrs by cell titer blue assay. The following applies: HT-144, 72 h. It is filed as functional, cell-based. The procedure, abridged: as §3
Data set [18] deals with Mitogen-activated protein kinase 1 (Homo sapiens, UniProt P28482). Description: Inhibition of ERK2 in human HEK293 cells after 1 hr by competition binding assay. It is filed as cell-based. The procedure, abridged: as §1
Sequence of Mitogen-activated protein kinase 1 (P28482 whole entry): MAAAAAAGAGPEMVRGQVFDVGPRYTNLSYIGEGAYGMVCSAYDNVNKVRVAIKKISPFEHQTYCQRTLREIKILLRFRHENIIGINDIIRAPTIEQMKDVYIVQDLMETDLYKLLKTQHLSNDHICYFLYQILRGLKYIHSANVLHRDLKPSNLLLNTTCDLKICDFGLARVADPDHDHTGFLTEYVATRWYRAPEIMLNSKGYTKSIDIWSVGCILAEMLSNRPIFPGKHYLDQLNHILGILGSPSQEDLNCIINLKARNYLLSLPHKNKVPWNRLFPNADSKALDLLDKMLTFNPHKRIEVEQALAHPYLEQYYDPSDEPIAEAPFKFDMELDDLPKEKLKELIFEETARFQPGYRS
In data set [19] the target is Cytochrome P450 2C19 (Homo sapiens, UniProt P33261). Description: Inhibition of human CYP2C19. It is filed as ADME. The procedure, abridged:
as §4

The target in data set [20] is Tyrosine-protein kinase JAK1 (Homo sapiens, UniProt P23458). The data set is described as follows: Inhibition of JAK1 in human HEK293 cells after 1 hr by competition binding assay. It is filed as cell-based. The procedure, abridged:
as §1

Data set [21] addresses Aurora kinase B (Homo sapiens, UniProt Q96GD4). The data set is described as follows: Inhibition of Aurora B in human HEK293 cells after 1 hr by competition binding assay. It is filed as cell-based. The procedure, abridged:
as §1

Data set [22] has as its system PC-3. Description: Cytotoxicity against human PC3 cells expressing wild type BRAF after 72 hrs by cell titer blue assay. It is filed as functional, cell-based. To be noted: PC-3, 72 h. The procedure, abridged: as §3
A short description of data set [23]: Tmax in athymic nude mouse at 100 mg/kg, po. To be noted: in vivo. It is filed as ADME, organism-based. Set-up: dose 100 mg/kg, route oral. The procedure, abridged:
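Female athymic nude mice (20–25 g, n = 3) received a single oral dose of 100 mg/kg in Pharmatek #6, calculated as free base. Blood was drawn into K3EDTA at 15 and 30 min and at 1, 2, 4, 6 and 24 h. Plasma was analyzed by LC-MS/MS. Parameters came from noncompartmental linear-trapezoidal analysis; mean ± SD reported.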

Sequence of Cytochrome P450 2C19 (P33261 whole entry): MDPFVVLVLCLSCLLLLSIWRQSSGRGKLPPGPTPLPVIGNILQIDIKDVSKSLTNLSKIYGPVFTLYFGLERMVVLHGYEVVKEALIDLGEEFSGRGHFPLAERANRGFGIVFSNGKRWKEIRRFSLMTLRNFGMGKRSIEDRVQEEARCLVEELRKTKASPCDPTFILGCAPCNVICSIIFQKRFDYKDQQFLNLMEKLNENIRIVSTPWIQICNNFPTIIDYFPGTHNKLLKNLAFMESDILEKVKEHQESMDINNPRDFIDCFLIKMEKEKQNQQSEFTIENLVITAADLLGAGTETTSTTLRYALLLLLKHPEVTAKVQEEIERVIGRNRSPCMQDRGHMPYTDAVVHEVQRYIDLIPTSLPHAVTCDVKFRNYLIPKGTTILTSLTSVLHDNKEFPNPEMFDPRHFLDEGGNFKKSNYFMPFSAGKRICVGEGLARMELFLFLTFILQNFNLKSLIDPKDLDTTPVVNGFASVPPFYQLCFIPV
Sequence of Tyrosine-protein kinase JAK1 (P23458 whole entry): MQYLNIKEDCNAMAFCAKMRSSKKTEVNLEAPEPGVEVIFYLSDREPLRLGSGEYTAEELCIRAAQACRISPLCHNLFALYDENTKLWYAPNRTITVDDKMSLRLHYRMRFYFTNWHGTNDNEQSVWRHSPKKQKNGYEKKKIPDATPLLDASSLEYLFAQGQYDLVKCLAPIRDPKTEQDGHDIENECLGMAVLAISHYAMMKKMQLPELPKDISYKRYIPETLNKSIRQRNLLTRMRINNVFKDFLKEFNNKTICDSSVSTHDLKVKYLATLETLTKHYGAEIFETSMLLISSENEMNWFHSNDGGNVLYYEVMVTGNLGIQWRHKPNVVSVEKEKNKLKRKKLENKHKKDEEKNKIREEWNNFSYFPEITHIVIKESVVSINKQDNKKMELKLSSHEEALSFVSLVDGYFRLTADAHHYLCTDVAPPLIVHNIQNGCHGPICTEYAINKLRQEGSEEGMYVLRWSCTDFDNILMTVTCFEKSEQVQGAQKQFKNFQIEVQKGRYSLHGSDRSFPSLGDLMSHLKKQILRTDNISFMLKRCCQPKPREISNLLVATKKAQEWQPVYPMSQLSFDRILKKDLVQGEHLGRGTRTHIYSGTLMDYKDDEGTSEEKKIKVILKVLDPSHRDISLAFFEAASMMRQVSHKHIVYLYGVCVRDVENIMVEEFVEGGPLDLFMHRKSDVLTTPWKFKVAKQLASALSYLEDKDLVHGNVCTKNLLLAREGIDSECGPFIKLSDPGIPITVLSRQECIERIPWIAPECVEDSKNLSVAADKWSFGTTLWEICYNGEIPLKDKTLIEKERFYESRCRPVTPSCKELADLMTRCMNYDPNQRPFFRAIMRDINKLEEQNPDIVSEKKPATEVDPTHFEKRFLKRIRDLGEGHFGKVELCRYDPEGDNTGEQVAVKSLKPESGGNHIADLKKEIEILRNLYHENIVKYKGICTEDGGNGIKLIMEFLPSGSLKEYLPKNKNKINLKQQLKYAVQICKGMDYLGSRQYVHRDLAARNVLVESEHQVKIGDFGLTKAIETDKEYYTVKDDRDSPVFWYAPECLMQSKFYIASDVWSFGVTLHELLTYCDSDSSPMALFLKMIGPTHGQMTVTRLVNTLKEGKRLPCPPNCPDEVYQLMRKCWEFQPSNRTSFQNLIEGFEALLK
Sequence of Cytochrome P450 1A2 (P05177 whole entry, canonical isoform): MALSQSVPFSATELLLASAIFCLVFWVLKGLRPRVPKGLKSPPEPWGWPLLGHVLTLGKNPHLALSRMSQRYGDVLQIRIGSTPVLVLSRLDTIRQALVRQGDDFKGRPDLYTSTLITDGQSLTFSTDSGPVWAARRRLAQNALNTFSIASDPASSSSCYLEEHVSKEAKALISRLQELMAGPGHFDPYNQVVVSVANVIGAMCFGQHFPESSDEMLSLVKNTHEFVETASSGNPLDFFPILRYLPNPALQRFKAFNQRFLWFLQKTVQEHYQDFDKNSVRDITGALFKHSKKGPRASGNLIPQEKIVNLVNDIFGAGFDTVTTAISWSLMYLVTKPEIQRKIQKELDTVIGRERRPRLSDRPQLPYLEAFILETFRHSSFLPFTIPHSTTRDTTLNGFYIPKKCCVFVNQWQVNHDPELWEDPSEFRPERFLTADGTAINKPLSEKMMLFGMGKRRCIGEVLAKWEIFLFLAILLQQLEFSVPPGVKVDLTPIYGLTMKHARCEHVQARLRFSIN
Sequence of Dual specificity mitogen-activated protein kinase kinase 2 (P36507 whole entry): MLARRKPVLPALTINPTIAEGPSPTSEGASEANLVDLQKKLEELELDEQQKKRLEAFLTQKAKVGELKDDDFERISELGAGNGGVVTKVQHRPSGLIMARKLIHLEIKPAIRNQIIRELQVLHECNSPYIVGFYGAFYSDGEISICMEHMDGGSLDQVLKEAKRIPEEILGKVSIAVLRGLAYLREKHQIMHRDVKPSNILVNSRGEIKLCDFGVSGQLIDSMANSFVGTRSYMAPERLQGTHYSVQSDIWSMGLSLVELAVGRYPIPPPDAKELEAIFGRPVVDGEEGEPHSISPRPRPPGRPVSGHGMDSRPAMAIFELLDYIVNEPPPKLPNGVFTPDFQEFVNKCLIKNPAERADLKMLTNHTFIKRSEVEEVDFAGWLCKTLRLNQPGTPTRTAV
Sequence of Aurora kinase B (Q96GD4 whole entry): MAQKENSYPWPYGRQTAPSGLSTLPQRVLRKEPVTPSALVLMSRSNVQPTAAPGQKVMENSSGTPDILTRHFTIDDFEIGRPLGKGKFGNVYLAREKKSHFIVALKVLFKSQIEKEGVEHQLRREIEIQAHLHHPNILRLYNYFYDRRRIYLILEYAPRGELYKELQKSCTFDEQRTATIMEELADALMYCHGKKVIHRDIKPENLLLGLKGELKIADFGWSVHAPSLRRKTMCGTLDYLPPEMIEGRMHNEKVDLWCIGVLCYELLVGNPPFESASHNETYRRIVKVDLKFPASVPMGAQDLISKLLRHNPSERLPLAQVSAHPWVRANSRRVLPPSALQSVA

On to `COc1cc2ncnc(Oc3cccc(NC(=O)Nc4cc(C(C)(C)C(F)(F)F)on4)c3)c2cc1OC` [CEP-32496], for which the figures for the half-life in data set [1], in data set [8] and in data set [9] were above 1 h, 4.9 h and 12 h, respectively. Besides, the Kd (in general, a measure of binding affinity in units of concentration) was 0.039 µM in data set [2]; above 10 µM in [3]; 8.3 µM in data set [13]; above 10 µM in [18]; above 10 µM in [20]; above 10 µM in data set [21]. In addition, the values for the Cmax in [4] and in data set [14] were 6.5 µM and 35.6 µM, respectively. Besides, the EC50 (as a rule, the concentration needed to bring the measured effect to its halfway point) in data set [5] worked out at 6.63 µM; in data set [17], 0.228 µM; in [22] it was 6.26 µM. Moreover, the values for the IC50 in [6] and in data set [19] were above 10 µM and 3.4 µM, respectively. The Activity result in [7] and in data set [11] was “Non-toxic” in each case. Further, the bioavailability (in general, the share of a dose that reaches the circulation, judged against a reference dose that is usually intravenous) in data set [10] turned out to be 94%. In data set [12], this compound had a clearance of 6.7 mL/min/kg. Besides, the inhibition in vivo (in general, how much of the control response was suppressed) at 30 mg/kg in data set [15] came to 50%. In data set [16], this compound returned a CLH below 23 µL/min/mg. In addition, the Tmax (in general, the time from dosing to the highest level) in [23] was found to be 1.3 h.
